Converted amounts (≈) assume the structure as drawn. The source made the active and inactive calls. The calls are words filed in the database; no cut-off is given here.
Experiments:
[1] = Solubility of the compound in pH 6.5 solution; assay type: physicochemical; conditions: buffer
Procedure, shortened: (§1)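 Solubility S was determined in buffer at pH 6.5 for the parent series and regioisomer mixtures, and at pH 7.2 for the phenol/carbamate series.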

[2] = system: Malme-3M; experiment: Cytotoxicity against human MALME-3M cells after 72 hrs by MTT assay; assay type: functional, cell-based
[3] = system: SK-MEL-28; experiment: Cytotoxicity against human SK-MEL-28 cells after 72 hrs by MTT assay; assay type: functional, cell-based; conditions: SK-MEL-28, 72 h
[4] = system: HCT-116; experiment: Cytotoxicity against human HCT116 cells after 72 hrs by MTT assay; assay type: functional, cell-based; conditions: HCT-116, 72 h
[5] = system: Calf thymus DNA; experiment: Binding affinity to calf thymus DNA at 60 uM by fluorescence spectral analysis; assay type: nucleic-acid assay; conditions: Bos taurus
Procedure, shortened: (§2)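 Fluorescence emission spectra recorded while calf thymus DNA was titrated into the compound solution. […] Binding was judged by attenuation (quench) of emission on DNA addition.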

[6] = system: Malme-3M; experiment: Induction of DCD mRNA expression in human MALME-3M cells at 30 to 100 nM after 24 hrs by RT-qPCR method; assay type: functional, cell-based
[7] = system: SK-MEL-28; experiment: Induction of DCD mRNA expression in human SK-MEL-28 cells at 30 to 100 nM after 24 hrs by RT-qPCR method; assay type: functional, cell-based
[8] = system: HCT-116; experiment: Induction of DCD mRNA expression in human HCT116 cells at 1 to 10 uM after 24 hrs by RT-qPCR method; assay type: functional, cell-based
[9] = system: Calf thymus DNA; experiment: Binding affinity to calf thymus DNA at 20 uM by fluorescence spectral analysis; assay type: nucleic-acid assay; conditions: Bos taurus; procedure, shortened: as §2
[10] = Solubility of the compound in pH 7.2 solution; assay type: physicochemical; conditions: buffer; procedure, shortened: as §1
[11] = Stability of the compound at 23 degC for 3 months at solid state; assay type: physicochemical; conditions: 2191.5 h
[12] = Stability of the compound in pH 7.2 PBS buffer at 23 degC for 1 month by NMR analysis; assay type: physicochemical; conditions: pH 7.2, 730.5 h
Procedure, shortened: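 Purity was followed by NMR in PBS pH 7.2 for 1 month at 23 °C, and in cell culture medium at 37 °C for 48 h (limit of testing).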

[13] = Stability of the compound in pH 7.2 PBS buffer at 37 degC for 48 hrs by NMR analysis; assay type: physicochemical; conditions: pH 7.2, 48 h
[14] = Drug metabolism in aqueous media assessed as 2-hydroxydinaphtho[2,3-b:2',3'-d]thiophene-5,7,12,13-tetraone formation by NMR analysis
Procedure, shortened: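 DMSO stocks of the carbamate at 1.0 or 0.5 mg/mL were diluted 20-fold into PBS pH 7.2. Samples were held 24 h at 23 °C, and hydrolytic release of the phenol (purple salt) was monitored.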

[15] = system: HCT-116; experiment: Induction of oxidative stress in human HCT116 cells at 100 uM after 1 hr by CellROX green/NucBlue staining based confocal microscopic method; assay type: cell-based; conditions: hct-116, 1 h
Procedure, shortened: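 HCT-116 cells were stained with CellROX Green for reactive oxygen species and counterstained with NucBlue for nuclei. Imaging was by confocal microscopy, scoring green fluorescent mitochondria as the oxidative-stress read-out.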

**Q.** With O=c1c2ccccc2c(=O)c2c1[nH]c1c(=O)c3ccccc3c(=O)c12 as the compound, how does the solubility [1] read?
**A.** 0.4 µM (≈ 0.131 µg/mL)

**Q.** And the IC50 [2]?
**A.** 2.03 µM

**Q.** What about the IC50 [3] of the same compound?
**A.** 4.3 µM

**Q.** What about the IC50 [4] of the same compound?
**A.** 4.24 µM

**Q.** For O=c1c2ccccc2c(=O)c2c1oc1c(=O)c3ccccc3c(=O)c12, which solubility [1] is on record?
**A.** 0.09 µM (≈ 0.0295 µg/mL)

**Q.** And the IC50 [2]?
**A.** 1.11 µM

**Q.** What about the IC50 [3] of the same compound?
**A.** 3.47 µM

**Q.** What about the IC50 [4] of the same compound?
**A.** 4.08 µM

**Q.** Which solubility [1] does the source give for O=c1c2ccccc2c(=O)c2c1sc1c(=O)c3ccccc3c(=O)c12 here?
**A.** 0.06 µM (≈ 0.0207 µg/mL)

**Q.** And the IC50 [2]?
**A.** 0.05 µM

**Q.** What about the IC50 [3] of the same compound?
**A.** 0.36 µM

**Q.** What about the IC50 [4] of the same compound?
**A.** 1.29 µM

**Q.** And the Activity [5]?
**A.** inactive

**Q.** And the Activity [6]?
**A.** Active

**Q.** What about the Activity [7] of the same compound?
**A.** Active

**Q.** And the Activity [8]?
**A.** Active

**Q.** For COc1cccc2c1C(=O)c1c(O)c3c(c(O)c1C2=O)C[C@@](O)(C(=O)CO)C[C@@H]3O[C@H]1C[C@H](N)[C@H](O)[C@H](C)O1 [DOXORUBICIN], which IC50 [2] is on record?
**A.** 0.5 µM

**Q.** What about the IC50 [3] of the same compound?
**A.** 3 µM

**Q.** What about the Activity [9] of the same compound?
**A.** Active

**Q.** Which solubility [10] does the source give for O=c1c2ccccc2c(=O)c2c1sc1c(=O)c3ccc(O)cc3c(=O)c12 here?
**A.** 0.4 µM (≈ 0.144 µg/mL)

**Q.** What about the IC50 [2] of the same compound?
**A.** 0.22 µM

**Q.** What about the IC50 [3] of the same compound?
**A.** 0.33 µM

**Q.** What about the IC50 [4] of the same compound?
**A.** 1.45 µM

**Q.** And the Stability [11]?
**A.** Stable

**Q.** What about the Stability [12] of the same compound?
**A.** Stable

**Q.** And the Stability [13]?
**A.** Stable

**Q.** And the Activity [6]?
**A.** Active

**Q.** What about the Activity [7] of the same compound?
**A.** Active

**Q.** What about the Activity [8] of the same compound?
**A.** Active

**Q.** Which solubility [10] does the source give for COc1ccc2c(=O)c3sc4c(=O)c5ccccc5c(=O)c4c3c(=O)c2c1 here?
**A.** 8.2 µM (≈ 3.07 µg/mL)

**Q.** And the IC50 [2]?
**A.** 0.06 µM

**Q.** What about the IC50 [3] of the same compound?
**A.** 7 µM

**Q.** What about the IC50 [4] of the same compound?
**A.** 8.16 µM

**Q.** What about the Stability [11] of the same compound?
**A.** Stable

**Q.** And the Stability [12]?
**A.** Stable

**Q.** And the Stability [13]?
**A.** Stable

**Q.** With O=c1c2ccccc2c(=O)c2c1sc1c(=O)c3ncccc3c(=O)c12 as the compound, how does the solubility [1] read?
**A.** 0.5 µM (≈ 0.173 µg/mL)

**Q.** And the IC50 [2]?
**A.** 0.1 µM

**Q.** What about the IC50 [3] of the same compound?
**A.** 2.15 µM

**Q.** What about the IC50 [4] of the same compound?
**A.** 0.54 µM

**Q.** For CCCCNC(=O)Oc1ccc2c(=O)c3sc4c(=O)c5ccccc5c(=O)c4c3c(=O)c2c1, which solubility [10] is on record?
**A.** 24.6 µM (≈ 11.3 µg/mL)

**Q.** What about the IC50 [2] of the same compound?
**A.** 0.06 µM

**Q.** And the IC50 [3]?
**A.** 1.8 µM

**Q.** What about the IC50 [4] of the same compound?
**A.** 0.75 µM

**Q.** What about the Activity [5] of the same compound?
**A.** inactive

**Q.** And the Stability [11]?
**A.** Stable

**Q.** What about the Drug metabolism [14] of the same compound?
**A.** Metabolite detected

**Q.** And the Activity [6]?
**A.** Active

**Q.** And the Activity [7]?
**A.** Active

**Q.** And the Activity [8]?
**A.** Active

**Q.** And the Activity [15]?
**A.** Non-Toxic

Reference: ChEMBL document CHEMBL4330182, “Advance of Seriniquinone Analogues as Melanoma Agents” (ACS Med Chem Lett, 2019)
